A word on the IC50: it is the concentration that gives 50% inhibition.

Common to all, as to format: functional, cell-based
One experiment has as its system MDA-MB-435. Kind of experiment: Cytotoxicity in human MDA-MB-435 cells assessed as reduction in cell viability incubated for 72 hrs by cell-titer-96 aqueous one solution cell proliferation assay. The settings on record: MDA-MB-435, 72 h. The method in brief:
(§1)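 Cells were seeded and cultured overnight at 37 °C in 5% CO2, then exposed to sample, paclitaxel (positive control) or DMSO vehicle for 72 h. Viability was read by CellTiter 96 AQueous One Solution (MTS) assay, and IC50 was calculated relative to the vehicle control.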

The next experiment concerns MDA-MB-231. Nature of the experiment: Cytotoxicity in human MDA-MB-231 cells assessed as reduction in cell viability incubated for 72 hrs by cell-titer-96 aqueous one solution cell proliferation assay. The note with it: MDA-MB-231, 72 h. In outline:
as §1

For a further experiment, the system named is OVCAR-3. Nature of the experiment: Cytotoxicity in human OVCAR3 cells assessed as reduction in cell viability incubated for 72 hrs by cell-titer-96 aqueous one solution cell proliferation assay. The settings on record: OVCAR-3, 72 h. In outline: as §1

For the molecule `CCCC[C@H]1CCCC[C@H](C)[C@@H](OC(C)=O)c2cc(O)c(c(O)c2)[C@@H](CCCC)CCCC[C@H](C)[C@@H](OC(C)=O)c2cc(O)c1c(O)c2`, the IC50 with MDA-MB-435 is 12000 nM; in the experiment on MDA-MB-231, 13000 nM; in the experiment with OVCAR-3, 10000 nM.

For `C[C@H]1CCCC[C@H](CCCC(Cl)Cl)c2c(O)cc(cc2O)[C@H](OC(N)=O)[C@@H](C)CCCC[C@H](CCCC(Cl)Cl)c2c(O)cc(cc2O)[C@@H]1OC(N)=O`, the IC50 was 2400 nM in the experiment on MDA-MB-435, 1000 nM in the experiment with MDA-MB-231 and 4300 nM with OVCAR-3.

As for `C[C@@H]1CCCCC[C@H](CCCCO)c2c(O)cc(cc2O)[C@H](C)CCCCC[C@H](CCCCO)c2c(O)cc1cc2O`, the IC50 amounted to 900 nM with MDA-MB-435, 1000 nM in the experiment with MDA-MB-231 and 2000 nM with OVCAR-3.

With `C[C@H]1CCCC[C@H](CCCC(Cl)Cl)c2c(O)cc(cc2O)[C@H](OC(N)=O)[C@@H](C)CCCC[C@H](CCCC(Cl)Cl)c2c(O)cc(cc2O)[C@@H]1O`, the IC50 amounted to 3200 nM in the experiment with MDA-MB-435, 1200 nM with MDA-MB-231 and 4200 nM in the experiment with OVCAR-3.

On to `CCCC[C@H]1CCCCC[C@@H](C)c2cc(O)c(c(O)c2)[C@@H](CCCCO)CCCCC[C@@H](C)c2cc(O)c1c(O)c2`, for which the IC50 in the experiment on MDA-MB-435 worked out at 1600 nM; in the experiment with MDA-MB-231, 1400 nM; in the experiment with OVCAR-3 it was 1400 nM.

On to `CCCC[C@H]1CCCCC[C@@H](C)c2cc(O)c(c(O)c2)[C@@H](CCCC)CCCCC[C@@H](C)c2cc(O)c1c(O)c2`, for which the IC50 in the experiment on MDA-MB-435 amounted to 9800 nM; with MDA-MB-231, 6200 nM; in the experiment on OVCAR-3, 5100 nM.

These data come from ChEMBL document CHEMBL4229323, “Merocyclophanes C and D from the Cultured Freshwater Cyanobacterium Nostoc sp. (UIC 10110)” (J Nat Prod, 2017).
